Reference: ChEMBL document CHEMBL5357069, “Development of a GC-376 Based Peptidomimetic PROTAC as a Degrader of 3-Chymotrypsin-like Protease of SARS-CoV-2” (ACS Med Chem Lett, 2024)
Activity calls are given as the source filed them. The calls are words filed in the database; no cut-off is given here.

Columns and labels:
[1] = molecular target: Replicase polyprotein 1ab (Severe acute respiratory syndrome coronavirus 2, UniProt P0DTD1); test: Inhibition of N-terminal 6xHis-tagged SARS-CoV-2 3CLPro expressed in Escherichia coli BL21(DE3) using Hi-lyte Fluor-488-ESATLQSGLRKAK-(QXL-520)-NH2 as substrate preincubated for 10 mins followed by substrate addition measured for 30 mins by fluorometric assay
[2] = molecular target: Replicase polyprotein 1ab (Severe acute respiratory syndrome coronavirus 2) (UniProt P0DTD1); test: Binding affinity to SARS-CoV-2 3CLPro assessed as covalent complex formation by MALDI TOF mass spectrometry
[3] = molecular target: Replicase polyprotein 1ab (Severe acute respiratory syndrome coronavirus 2) (UniProt P0DTD1); test: Inhibition of N-terminal 6xHis-tagged SARS-CoV-2 3CLPro expressed in Escherichia coli BL21(DE3) using Hi-lyte Fluor-488-ESATLQSGLRKAK-(QXL-520)-NH2 as substrate at 100 uM preincubated for 10 mins followed by substrate addition measured for 30 mins by fluorometric assay relative to control; conditions: time 40.0 min
[4] = molecular target: Replicase polyprotein 1ab (Severe acute respiratory syndrome coronavirus 2) (UniProt P0DTD1); test: Inhibition of N-terminal 6xHis-tagged SARS-CoV-2 3CLPro expressed in Escherichia coli BL21(DE3) using Hi-lyte Fluor-488-ESATLQSGLRKAK-(QXL-520)-NH2 as substrate at 10 uM preincubated for 10 mins followed by substrate addition measured for 30 mins by fluorometric assay relative to control; conditions: time 40.0 min
[5] = molecular target: Replicase polyprotein 1ab (Severe acute respiratory syndrome coronavirus 2) (UniProt P0DTD1); test: Binding affinity to monomeric form of SARS-CoV-2 3CLPro assessed as change in chemical shift by NMR spectroscopy
[6] = molecular target: Replicase polyprotein 1ab (Severe acute respiratory syndrome coronavirus 2) (UniProt P0DTD1); test: Binding affinity to dimeric form of SARS-CoV-2 3CLPro assessed as change in chemical shift by NMR spectroscopy
Summary of the method: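 Solution NMR titration of dimeric 3CLPro with the ligand up to a 1:1 protein:ligand molar ratio, following loss of free-protein signals and appearance of adduct signals.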

[7] = molecular target: Replicase polyprotein 1ab (Severe acute respiratory syndrome coronavirus 2) (UniProt P0DTD1); test: Reversible binding affinity to SARS-CoV-2 3CLPro using fluorogenic substrate assessed as covalent complex formation preincubated for 30 mins followed by substrate addition by MALDI TOF mass spectrometry
Summary of the method: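 Reversibility by dilution: enzyme incubated 30 min with or without large compound excess, then diluted 100-fold into buffer with fluorogenic substrate; initial velocities from progress curves compared against compound-free enzyme.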

[8] = molecular target: T1, Protein cereblon/Replicase polyprotein 1ab (Severe acute respiratory syndrome coronavirus 2) (UniProt Q96SW2+P0DTD1); test: PROTAC activity at CRBN/C-terminal HA epitope-tagged SARS-CoV-2 3CLPro transfected in human HeLa cells assessed as degradation of 3CLPro upto 80 uM by immunoblot analysis; assay type: cell-based
Summary of the method: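 HeLa cells stably expressing C-terminally HA-tagged 3CLPro (lentiviral, puromycin-selected) treated 24 h at a range of concentrations; lysates immunoblotted, 3CLPro normalized to actin.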

[9] = molecular target: T1, Protein cereblon/Replicase polyprotein 1ab (Severe acute respiratory syndrome coronavirus 2); test: PROTAC activity at CRBN/C-terminal HA epitope-tagged SARS-CoV-2 3CLPro transfected in human HeLa cells assessed as degradation of 3CLPro at 80 uM incubated upto 48 hrs by immunoblot analysis; assay type: cell-based
Summary of the method: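 Time course in HeLa cells stably expressing C-terminally HA-tagged 3CLPro (lentiviral transduction, puromycin selection), treated at 80 μM; whole-cell extracts immunoblotted, 3CLPro band normalized to actin.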

HeLa = test: Cytotoxicity against human HeLa cells assessed as cell viability upto 80 uM incubated for 72 hrs by MTT assay; assay type: toxicity, cell-based
Summary of the method: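 HeLa cells exposed to compound for 72 h at a series of concentrations; viability read by MTT assay.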

Compound	IC50 [1] [µM]	Activity [2]	inhibition [3] [%]	inhibition [4] [%]	Activity [5]	Activity [6]	Activity [7]	Activity [8]	Activity [9]	Activity (HeLa)
COC(=O)/C=C/[C@H](C[C@@H]1CCNC1=O)NC(=O)[C@H](CC(C)C)NC(=O)OCc1ccccc1	1.35	Active	–	–	–	–	–	–	–	–
COC(=O)/C=C/[C@H](C[C@@H]1CCNC1=O)NC(=O)[C@H](Cc1ccccc1)NC(=O)[C@@H](NC(=O)CCC(=O)N1CCN(C(=O)C2CCN(c3cccc4c3C(=O)N(C3CCC(=O)NC3=O)C4=O)CC2)CC1)C(C)C (stereo partly drawn)	> 100	–	64	0	–	–	–	–	–	–
CC(C)C[C@H](NC(=O)OCc1ccccc1)C(=O)N[C@H](/C=C/C(=O)N1CCN(CC2CCN(c3cc4c(cc3F)C(=O)N(C3CCC(=O)NC3=O)C4=O)CC2)CC1)C[C@@H]1CCNC1=O (stereo partly drawn)	21.2	Active	–	–	inactive	Active	Active	Active	Active	Non-Toxic
